# Source: ChEMBL document CHEMBL3244416, “Structural requirements for progestational activity. Synthesis and properties of rac-8alpha,9beta,10alpha,14beta-progesterone” (1979)
# Tests used:
# Oryctolagus cuniculus [1] = test: Progestational activity in rabbit assessed as range of proliferation index at 4 mg, sc by Clauberg assay relative to control; format: functional
# Summary of the method: (§1)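 Modified Clauberg assay in rabbits, 2 animals per dose group, with the total dose given by subcutaneous injection. Uterine progestational proliferation was scored histologically by McPhail's method and reported as the range and mean proliferation index. Uterine weight was reported as the group mean.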
# Oryctolagus cuniculus [2] = test: Progestational activity in rabbit assessed as mean uterine weight at 0.4 mg, sc by Clauberg assay; format: functional; summary of the method: as §1
# Oryctolagus cuniculus [3] = test: Progestational activity in rabbit assessed as mean proliferation index at 0.4 mg, sc by Clauberg assay relative to control; format: functional; summary of the method: as §1
# Oryctolagus cuniculus [4] = test: Progestational activity in rabbit assessed as mean uterine weight at 4 mg, sc by Clauberg assay; format: functional; summary of the method: as §1
# [5] = target: T1, Progesterone receptor (Oryctolagus cuniculus) (UniProt P06186); test: Displacement of [3H]-progesterone from progesterone receptor in rabbit uterine cytosol relative to progesterone; conditions: Uterus
# T1 sequence (whole entry): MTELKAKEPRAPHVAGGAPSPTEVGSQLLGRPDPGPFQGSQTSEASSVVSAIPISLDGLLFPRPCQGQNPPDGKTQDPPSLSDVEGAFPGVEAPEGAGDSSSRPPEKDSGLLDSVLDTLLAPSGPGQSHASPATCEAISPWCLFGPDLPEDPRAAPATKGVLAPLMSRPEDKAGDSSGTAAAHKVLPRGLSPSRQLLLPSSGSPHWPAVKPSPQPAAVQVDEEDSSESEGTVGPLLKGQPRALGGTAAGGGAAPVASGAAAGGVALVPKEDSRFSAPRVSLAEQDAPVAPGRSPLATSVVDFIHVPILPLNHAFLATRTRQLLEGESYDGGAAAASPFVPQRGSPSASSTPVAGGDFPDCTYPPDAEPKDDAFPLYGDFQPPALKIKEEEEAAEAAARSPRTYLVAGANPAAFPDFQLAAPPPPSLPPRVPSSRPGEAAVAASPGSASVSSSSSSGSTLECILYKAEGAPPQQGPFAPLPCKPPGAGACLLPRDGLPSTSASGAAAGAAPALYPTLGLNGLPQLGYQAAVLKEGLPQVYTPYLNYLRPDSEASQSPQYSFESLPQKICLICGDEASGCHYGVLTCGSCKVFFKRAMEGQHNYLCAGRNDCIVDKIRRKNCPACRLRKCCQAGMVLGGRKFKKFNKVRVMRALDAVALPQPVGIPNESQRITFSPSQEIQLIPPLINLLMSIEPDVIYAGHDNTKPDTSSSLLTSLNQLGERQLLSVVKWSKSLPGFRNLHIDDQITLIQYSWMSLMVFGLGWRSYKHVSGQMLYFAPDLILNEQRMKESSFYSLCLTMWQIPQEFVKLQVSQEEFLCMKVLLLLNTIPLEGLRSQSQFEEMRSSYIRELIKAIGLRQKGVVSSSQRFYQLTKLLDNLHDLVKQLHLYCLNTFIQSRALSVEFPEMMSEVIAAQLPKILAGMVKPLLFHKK
# Oryctolagus cuniculus [6] = test: Progestational activity in rabbit assessed as range of proliferation index at 0.4 mg, sc by Clauberg assay relative to control; format: functional; summary of the method: as §1
# Oryctolagus cuniculus [7] = test: Progestational activity in rabbit assessed as mean proliferation index at 4 mg, sc by Clauberg assay relative to control; format: functional; summary of the method: as §1
# Oryctolagus cuniculus [8] = test: Progestational activity in rabbit assessed as mean uterine weight at 0.5 mg, sc by Clauberg assay; format: functional; summary of the method: as §1
# Oryctolagus cuniculus [9] = test: Progestational activity in rabbit assessed as mean proliferation index at 0.5 mg, sc by Clauberg assay relative to control; format: functional; summary of the method: as §1
# Oryctolagus cuniculus [10] = test: Progestational activity in rabbit assessed as range of proliferation index at 0.5 mg, sc by Clauberg assay relative to control; format: functional; summary of the method: as §1
# Oryctolagus cuniculus [11] = test: Progestational activity in rabbit assessed as range of proliferation index at 0.2 mg, sc by Clauberg assay relative to control; format: functional; summary of the method: as §1
# Oryctolagus cuniculus [12] = test: Progestational activity in rabbit assessed as mean proliferation index at 0.2 mg, sc by Clauberg assay relative to control; format: functional; summary of the method: as §1
# Oryctolagus cuniculus [13] = test: Progestational activity in rabbit assessed as mean uterine weight at 0.2 mg, sc by Clauberg assay; format: functional; summary of the method: as §1
SMILES,Ratio (Oryctolagus cuniculus [1]),Activity (Oryctolagus cuniculus [2]) [g],Ratio (Oryctolagus cuniculus [3]),Activity (Oryctolagus cuniculus [4]) [g],RBA [5] [%],Ratio (Oryctolagus cuniculus [6]),Ratio (Oryctolagus cuniculus [7]),Activity (Oryctolagus cuniculus [8]) [g],Ratio (Oryctolagus cuniculus [9]),Ratio (Oryctolagus cuniculus [10]),Ratio (Oryctolagus cuniculus [11]),Ratio (Oryctolagus cuniculus [12]),Activity (Oryctolagus cuniculus [13]) [g]
CC(=O)[C@H]1CC[C@@H]2[C@H]3CCC4=CC(=O)CC[C@@]4(C)[C@@H]3CC[C@]12C (racemic),1,0.79,0,1.24,2,0,2,,,,,,
CC(=O)[C@H]1CC[C@H]2[C@@H]3CCC4=CC(=O)CC[C@]4(C)[C@H]3CC[C@]12C [PROGESTERONE],,,,,,,,2.34,3.5,3.5,0.5,0.75,1.49
